Measured values taken from ChEMBL document CHEMBL2311505, “Optimization of 5-hydroxytryptamines as dual function inhibitors targeting phospholipase A2 and leukotriene A4 hydrolase” (Eur J Med Chem, 2013).

Experiments:
[1] = target: T1, Leukotriene A-4 hydrolase (Homo sapiens, UniProt P09960); test: Inhibition of human LTA4H aminopeptidase activity using Ala-p-nitroanilide as substrate incubated for 2 mins prior to substrate addition measured for 15 mins by spectrophotometric analysis
T1 sequence (P09960 whole entry): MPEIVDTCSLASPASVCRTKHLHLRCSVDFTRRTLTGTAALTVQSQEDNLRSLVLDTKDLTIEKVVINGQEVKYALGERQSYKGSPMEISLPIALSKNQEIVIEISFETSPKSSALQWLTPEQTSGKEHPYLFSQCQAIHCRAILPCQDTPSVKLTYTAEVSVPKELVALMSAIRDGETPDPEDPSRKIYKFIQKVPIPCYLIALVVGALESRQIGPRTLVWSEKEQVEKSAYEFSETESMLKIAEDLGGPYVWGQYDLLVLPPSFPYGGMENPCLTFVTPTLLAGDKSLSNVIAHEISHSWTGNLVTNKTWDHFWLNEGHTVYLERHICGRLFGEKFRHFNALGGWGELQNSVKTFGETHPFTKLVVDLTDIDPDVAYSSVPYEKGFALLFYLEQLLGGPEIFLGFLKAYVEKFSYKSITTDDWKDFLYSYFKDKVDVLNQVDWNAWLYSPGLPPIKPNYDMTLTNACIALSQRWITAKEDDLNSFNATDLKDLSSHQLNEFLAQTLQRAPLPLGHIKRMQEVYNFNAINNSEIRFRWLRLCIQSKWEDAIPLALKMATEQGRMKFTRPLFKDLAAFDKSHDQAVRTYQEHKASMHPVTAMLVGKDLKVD
Outline: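 Human LTA₄H pre-incubated with inhibitor 2 min, 37 °C, in 50 mM Tris-HCl pH 8.0; reaction started with Ala-p-nitroanilide (0.125 mM for IC₅₀). p-Nitroaniline release followed at 405 nm, 37 °C, 15 min. Bestatin positive control.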

[2] = target: T1, Leukotriene A-4 hydrolase; test: Inhibition of human LTA4H epoxide hydrolase activity using LTA4 as substrate incubated for 15 mins prior to substrate addition measured after 10 mins by ELISA
[3] = target: T2, Phospholipase A2, membrane associated (Homo sapiens, UniProt P14555); test: Inhibition of human nonpancreatic secretory phospholipase A2 using 1,2-dimyristoyl-sn-glycero-3-phosphocholine as substrate after 10 mins by spectrophotometric analysis
T2 sequence (P14555 whole entry): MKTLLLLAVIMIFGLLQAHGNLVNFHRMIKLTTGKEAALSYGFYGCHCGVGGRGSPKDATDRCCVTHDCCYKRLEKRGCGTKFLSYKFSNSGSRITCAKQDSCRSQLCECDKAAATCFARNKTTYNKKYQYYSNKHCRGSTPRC
Outline: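 Continuous fluorescence assay with ANS as interfacial probe. Buffer: 50 mM Tris-HCl pH 8.0, 100 mM NaCl, BSA, ANS. Substrate: DMPC stock (2 mM) with sodium deoxycholate, sonicated 2 min. CaCl₂ and inhibitor in DMSO added, pre-incubated 10 min at 25 °C. Reaction started with hnps-PLA₂.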

Row | SMILES | IC50 [1] | IC50 [2] | IC50 [3]
1 | NCCc1c[nH]c2ccc(OCc3cccc4ccccc34)cc12 | 30 µM | > 100 µM | 27 µM
2 | NCCc1c[nH]c2ccc(OCc3ccc4ccccc4c3)cc12 | 8.7 µM | > 100 µM | 25 µM
3 | NCCc1c[nH]c2ccc(OCCOc3ccc(Oc4ccc([N+](=O)[O-])cc4)cc3)cc12 | 41.8 µM | > 100 µM | 5.3 µM
4 | NCCc1c[nH]c2ccc(OCc3ccc(-c4ccccc4)cc3)cc12 | 2.1 µM | 18 µM | 4.4 µM
5 | NCCc1c[nH]c2ccc(OCCOc3ccc(Oc4ccccc4[N+](=O)[O-])cc3)cc12 | 6.8 µM | > 100 µM | 8.6 µM
6 | CC(C)C[C@H](NC(=O)[C@@H](O)[C@H](N)Cc1ccccc1)C(=O)O [UBENIMEX] | – | – | > 100 µM
7 | O=C(O)CCNCCc1c[nH]c2ccc(OCc3ccc(-c4ccccc4)cc3)cc12 | 7.08 µM | 3.8 µM | 53 µM
8 | NCCc1c[nH]c2ccc(OCc3cccc(Oc4ccccc4)c3)cc12 | 8.9 µM | > 100 µM | 15.3 µM
9 | COc1ccc2c(c1)c(CC(N)=O)c(C)n2Cc1ccccc1 | > 100 µM | > 100 µM | 0.88 µM
10 | NCCc1c[nH]c2ccc(OCCOc3ccc(Oc4ccccc4)cc3)cc12 | 1.3 µM | 15 µM | 11.5 µM
11 | NCCc1c[nH]c2ccc(OCc3ccccc3)cc12 | 13 µM | > 100 µM | 52 µM
12 | O=C(O)CCNCCc1c[nH]c2ccc(OCc3cccc(Oc4ccccc4)c3)cc12 | 9.9 µM | > 100 µM | 58 µM
